ChEMBL document CHEMBL4152215, “Anti-leishmanial click modifiable thiosemicarbazones: Design, synthesis, biological evaluation and in silico studies” (Eur J Med Chem, 2018)

How the values were obtained:
Mus musculus [1] = assay: Acute toxicity in mouse assessed as effect on spleen morphology at 75 mg/kg, ip measured up to 7 days by histopathological analysis; type: organism-based; settings: in vivo, 168 h
How it was run: (§1)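 Groups of six mice dosed by intraperitoneal injection at 5, 10, 25, 50 and 75 mg/kg, with propylene glycol as vehicle and control. Spleen, lung, liver and kidney taken from the 75 mg/kg animals and examined for texture.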

Mus musculus [2] = assay: Acute toxicity in mouse assessed as effect on spleen morphology at 125 mg/kg, po administered via gavage measured after 24 hrs and followed up to 7 days by histopathological analysis; type: organism-based; settings: in vivo
How it was run: (§2)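 Male mice (25-30 g), six per group, fasted overnight and weighed before dosing. Compound suspended in aqueous 1% gum acacia and given by oral gavage in ascending doses of 25, 50, 75, 100 and 125 mg/kg/day (groups I-V). Vehicle group received gum acacia at up to 1 mL/100 g. Mortality recorded at 24 h and followed for seven days. Spleen, lung, liver and kidney examined.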

Leishmania major [3] = assay: Antileishmanial activity against Leishmania major assessed as parasite survival at 0.25 uM after 48 hrs in presence of 20 uM folinic acid relative to control; type: functional
How it was run: (§3)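 L. major promastigotes in log phase (10⁶ parasites) pre-incubated with folic or folinic acid (20 or 100 µM), washed, resuspended in PBS for 1 h at room temperature, then returned to culture medium in 24-well plates. Compounds added at the fixed concentration, with trimethoprim at 100 µM. Incubated 48 h; living parasites counted per mL against untreated control wells.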

Leishmania major [4] = assay: Potency index, ratio of miltefosine IC50 to compound IC50 for antileishmanial activity axenic amastigote form of Leishmania major; type: functional
Leishmania major [5] = assay: Antileishmanial activity against Leishmania major assessed as parasite survival at 0.25 uM after 48 hrs in presence of 20 uM folic acid relative to control; type: functional; how it was run: as §3
Mus musculus [6] = assay: Acute toxicity in mouse assessed as effect on survival up to 75 mg/kg dosed via parenteral route measured up to 7 days; type: organism-based; settings: in vivo, 168 h; how it was run: as §1
Leishmania major [7] = assay: Antileishmanial activity against Leishmania major assessed as parasite survival at 0.25 uM after 48 hrs relative to control; type: functional; how it was run: as §3
Mus musculus [8] = assay: Acute toxicity in mouse assessed as effect on kidney morphology at 75 mg/kg, ip measured up to 7 days by histopathological analysis; type: organism-based; settings: in vivo, 168 h; how it was run: as §1
Leishmania major [9] = assay: Antileishmanial activity against axenic amastigote form of Leishmania major assessed as parasite growth inhibition after 72 hrs by resazurin dye based assay; type: functional, organism-based
How it was run: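 Axenic L. major amastigotes, generated in RPMI-1640 with 10% heat-inactivated FCS, penicillin/streptomycin and L-glutamine, seeded at 2 x 10³ cells/ml onto serially diluted compound (0.04-10 final). Held at 31°C, 5% CO₂, humidified, for 72 h. Resazurin added at 68 h and read at 72 h (ex 530/em 590 nm). IC50 from sigmoidal dose-response curves; mean ± SEM, triplicate experiments in duplicate.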

Mus musculus [10] = assay: Acute toxicity in mouse assessed as effect on kidney morphology at 125 mg/kg, po administered via gavage measured after 24 hrs and followed up to 7 days by histopathological analysis; type: organism-based; settings: in vivo; how it was run: as §2
Mus musculus [11] = assay: Acute toxicity in mouse assessed as induction of death at 25 to 125 mg/kg/day, po administered via gavage measured during 3 days post dose; type: organism-based; settings: in vivo, 72 h; how it was run: as §2
Leishmania major [12] = assay: Antileishmanial activity against promastigote form of Leishmania major assessed as parasite growth inhibition after 48 hrs by alamar blue assay; type: functional, organism-based
Leishmania major [13] = assay: Antileishmanial activity against Leishmania major assessed as parasite survival at 0.25 uM after 48 hrs in presence of 100 uM folinic acid relative to control; type: functional; how it was run: as §3
Mus musculus [14] = assay: Acute toxicity in mouse up to 125 mg/kg/day, po administered via gavage measured after 24 hrs and followed up to 7 days; type: organism-based; settings: in vivo; how it was run: as §2
[15] = Cytotoxicity against African green monkey Vero cells assessed as reduction in cell viability after 72 hrs by crystal violet staining based assay; settings: chlorocebus sabaeus
How it was run: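 Vero cells seeded at 1×10^5 cells/well in MEM with 5% heat-inactivated FBS. Viability by crystal violet staining; CC50 from concentration-response. At least 3 separate experiments, each in duplicate.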

[16] = Selectivity index, ratio of CC50 African green monkey Vero cells to IC50 for promastigote form of Leishmania major; type: toxicity; settings: Vero cells versus Leishmania major promastigotes, read-out: Ratio CC50/IC50
How it was run: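 Selectivity index calculated as Vero CC50 (72 h crystal violet) divided by promastigote IC50.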

Mus musculus [17] = assay: Acute toxicity in mouse assessed as effect on body weight at 25 to 125 mg/kg/day, po administered via gavage measured during 3 days post dose; type: organism-based; settings: in vivo, 72 h; how it was run: as §2
Leishmania major [18] = assay: Antileishmanial activity against Leishmania major assessed as parasite survival at 0.25 uM after 48 hrs in presence of 100 uM folic acid relative to control; type: functional; how it was run: as §3
Mus musculus [19] = assay: Acute toxicity in mouse assessed as effect on liver morphology at 75 mg/kg, ip measured up to 7 days by histopathological analysis; type: organism-based; settings: in vivo, 168 h; how it was run: as §1
Mus musculus [20] = assay: Acute toxicity in mouse assessed as effect on lung morphology at 125 mg/kg, po administered via gavage measured after 24 hrs and followed up to 7 days by histopathological analysis; type: organism-based; settings: in vivo; how it was run: as §2
Mus musculus [21] = assay: Acute toxicity in mouse assessed as effect on liver morphology at 125 mg/kg, po administered via gavage measured after 24 hrs and followed up to 7 days by histopathological analysis; type: organism-based; settings: in vivo; how it was run: as §2
Mus musculus [22] = assay: Acute toxicity in mouse assessed as effect on lung morphology at 75 mg/kg, ip measured up to 7 days by histopathological analysis; type: organism-based; settings: in vivo, 168 h; how it was run: as §1
Leishmania major [23] = assay: Potency index, ratio of miltefosine IC50 to compound IC50 for antileishmanial activity promastigote form of Leishmania major; type: functional
Leishmania major [24] = assay: Antileishmanial activity against Leishmania major assessed as parasite survival at 0.16 uM after 48 hrs relative to control; type: functional; how it was run: as §3
Leishmania major [25] = assay: Antileishmanial activity against Leishmania major assessed as parasite survival at 0.16 uM after 48 hrs in presence of 20 uM folic acid relative to control; type: functional; how it was run: as §3
Leishmania major [26] = assay: Antileishmanial activity against Leishmania major assessed as parasite survival at 0.16 uM after 48 hrs in presence of 100 uM folic acid relative to control; type: functional; how it was run: as §3
Leishmania major [27] = assay: Antileishmanial activity against Leishmania major assessed as parasite survival at 0.16 uM after 48 hrs in presence of 100 uM folinic acid relative to control; type: functional; how it was run: as §3
Leishmania major [28] = assay: Antileishmanial activity against Leishmania major assessed as parasite survival at 0.16 uM after 48 hrs in presence of 20 uM folinic acid relative to control; type: functional; how it was run: as §3

Compound: C#CCOc1ccc(/C=N/NC(N)=S)cc1OC
- Activity (Mus musculus [1]): Non-Toxic
- Activity (Mus musculus [2]): Non-Toxic
- Activity (Leishmania major [3]): 90%
- Ratio IC50 (Leishmania major [4]): 6
- Activity (Leishmania major [5]): 89%
- Activity (Mus musculus [6]): Non-Toxic
- Activity (Leishmania major [7]): 25%
- Activity (Mus musculus [8]): Non-Toxic
- IC50 (Leishmania major [9]): 1.4 µM
- Activity (Mus musculus [10]): Non-Toxic
- Activity (Mus musculus [11]): Non-Toxic
- IC50 (Leishmania major [12]): 0.227 µM
- Activity (Leishmania major [13]): 98%
- Activity (Mus musculus [14]): Non-Toxic
- CC50 at 72 h [15]: 828 µM
- selectivity ratio [16]: 3640
- Activity (Mus musculus [17]): Non-Toxic
- Activity (Leishmania major [18]): 97%
- Activity (Mus musculus [19]): Non-Toxic
- Activity (Mus musculus [20]): Non-Toxic
- Activity (Mus musculus [21]): Non-Toxic
- Activity (Mus musculus [22]): Non-Toxic

Compound: COc1cc(/C=N\NC(N)=S)ccc1OCc1cn(CC(=O)c2ccc(Br)cc2)nn1
- IC50 (Leishmania major [9]): 5.1 µM
- IC50 (Leishmania major [12]): 3.97 µM

Compound: COc1cc(/C=N/NC(N)=S)ccc1OCc1cn(CC(=O)c2ccc(C)cc2)nn1
- IC50 (Leishmania major [9]): 4.97 µM
- IC50 (Leishmania major [12]): 4.82 µM

Compound: COc1ccc(/C=N\NC(N)=S)cc1OCc1cn(CC(=O)c2ccc(Cl)cc2)nn1
- Ratio IC50 (Leishmania major [4]): 5
- IC50 (Leishmania major [9]): 1.69 µM
- IC50 (Leishmania major [12]): 0.798 µM

Compound: COc1cc(/C=N\NC(N)=S)ccc1OCc1cn(CC(=O)c2ccc(Cl)cc2)nn1
- IC50 (Leishmania major [9]): 5.4 µM
- IC50 (Leishmania major [12]): 4.76 µM

Compound: COc1ccc(/C=N/NC(N)=S)cc1OCc1cn(-c2ccc(S(N)(=O)=O)cc2)nn1
- IC50 (Leishmania major [9]): 4.35 µM
- IC50 (Leishmania major [12]): 4.38 µM

Compound: C/C(=N/NC(N)=S)c1ccc(OCc2cn(CC(=O)c3ccc(Br)cc3)nn2)cc1
- Activity (Mus musculus [1]): Non-Toxic
- Activity (Mus musculus [2]): Non-Toxic
- Ratio IC50 (Leishmania major [23]): 55.6
- Activity (Leishmania major [24]): 23%
- Ratio IC50 (Leishmania major [4]): 8
- Activity (Mus musculus [6]): Non-Toxic
- Activity (Mus musculus [8]): Non-Toxic
- IC50 (Leishmania major [9]): 1 µM
- Activity (Mus musculus [10]): Non-Toxic
- Activity (Leishmania major [25]): 91%
- Activity (Mus musculus [11]): Non-Toxic
- IC50 (Leishmania major [12]): 0.14 µM
- Activity (Leishmania major [26]): 99%
- Activity (Mus musculus [14]): Non-Toxic
- CC50 at 72 h [15]: 509 µM
- selectivity ratio [16]: 3630
- Activity (Leishmania major [27]): 99%
- Activity (Leishmania major [28]): 90%
- Activity (Mus musculus [17]): Non-Toxic
- Activity (Mus musculus [19]): Non-Toxic
- Activity (Mus musculus [20]): Non-Toxic
- Activity (Mus musculus [21]): Non-Toxic
- Activity (Mus musculus [22]): Non-Toxic

Compound: COc1ccc(/C=N/NC(N)=S)cc1OCc1cn(CC(=O)c2ccc(F)cc2)nn1
- IC50 (Leishmania major [9]): 4.83 µM
- IC50 (Leishmania major [12]): 2.52 µM

Compound: C/C(=N/NC(N)=S)c1ccc(OCc2cn(-c3ccc(C(=O)O)cc3)nn2)cc1
- IC50 (Leishmania major [9]): 6.04 µM
- IC50 (Leishmania major [12]): 7.41 µM

Compound: COc1cc(/C=N/NC(N)=S)ccc1OCc1cn(CC(=O)c2ccc(F)cc2)nn1
- IC50 (Leishmania major [9]): 6.46 µM
- IC50 (Leishmania major [12]): 6.93 µM

Compound: COc1ccc(/C=N\NC(N)=S)cc1OCc1cn(CC(=O)c2ccccc2)nn1
- IC50 (Leishmania major [9]): 4.38 µM
- IC50 (Leishmania major [12]): 4.4 µM

Compound: COc1ccc(/C=N/NC(N)=S)cc1OCc1cn(CC(=O)c2ccc(C)cc2)nn1
- Ratio IC50 (Leishmania major [4]): 4
- IC50 (Leishmania major [9]): 2.18 µM
- IC50 (Leishmania major [12]): 0.99 µM

Compound: COc1cc(/C=N/NC(N)=S)ccc1OCc1cn(-c2ccc(C(=O)O)cc2)nn1
- IC50 (Leishmania major [9]): 5.6 µM
- IC50 (Leishmania major [12]): 5.74 µM

Compound: COc1ccc(/C=N/NC(N)=S)cc1OCc1cn(-c2ccc(C(=O)O)cc2)nn1
- IC50 (Leishmania major [9]): 4.78 µM
- IC50 (Leishmania major [12]): 5 µM

Compound: COc1ccc(/C=N\NC(N)=S)cc1OCc1cn(CC(=O)c2ccc(Br)cc2)nn1
- IC50 (Leishmania major [9]): 4.48 µM
- IC50 (Leishmania major [12]): 5.69 µM

Compound: COc1cc(/C=N\NC(N)=S)ccc1OCc1cn(CC(=O)c2ccccc2)nn1
- IC50 (Leishmania major [9]): 5.39 µM
- IC50 (Leishmania major [12]): 4.87 µM

Compound: C/C(=N/NC(N)=S)c1ccc(OCc2cn(-c3ccc(S(N)(=O)=O)cc3)nn2)cc1
- IC50 (Leishmania major [9]): 8.26 µM
- IC50 (Leishmania major [12]): 6.79 µM

Compound: CCCCCCCCCCCCCCCCOP(=O)([O-])OCC[N+](C)(C)C [MILTEFOSINE]
- IC50 (Leishmania major [9]): 8.09 µM
